ChEMBL document CHEMBL4350961, “Discovery of Pyrrolo[3,2- d]pyrimidin-4-one Derivatives as a New Class of Potent and Cell-Active Inhibitors of P300/CBP-Associated Factor Bromodomain” (J Med Chem, 2019)
Activity calls are given as the source filed them.

What was measured:
[1] = molecular target: Bromodomain testis-specific protein (Homo sapiens) (UniProt Q58F21); assay: Binding affinity to human partial length BRDT bromodomain 1 (N21 to E137 residues) expressed in bacterial expression system at 1 uM by BROMOscan assay
In short: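 BROMOscan bromodomain cross-screen run by an outside service, compound at 1 µM against 32 recombinant bromodomains. Binding given as percent of control.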

[2] = molecular target: Mitogen-activated protein kinase 12 (Homo sapiens) (UniProt P53778); assay: Inhibition of recombinant full-length human SAPK3 at 10 uM using myelin basic protein as substrate measured after 40 mins in presence of [gamma33P]ATP by scintillation counting method
[3] = tested on: PI3-kinase p110-alpha/p85-alpha (Homo sapiens), P27986+P42336 [E545K]; assay: Inhibition of recombinant full-length human PI3K p110alpha/p85alpha E545K mutant at 10 uM using phosphatidylinositol-4, 5-bisphosphate as substrate measured after 40 mins by fluorescence assay; type: protein-complex assay
[4] = molecular target: Dual specificity tyrosine-phosphorylation-regulated kinase 1A (Homo sapiens) (UniProt Q13627); assay: Inhibition of recombinant full-length human DYRK1A at 10 uM using RRRFRPASPLRGPPK as substrate measured after 40 mins in presence of [gamma33P]ATP by scintillation counting method
[5] = molecular target: Tyrosine-protein kinase ZAP-70 (Homo sapiens) (UniProt P43403); assay: Inhibition of recombinant full-length human ZAP70 at 10 uM using poly(Glu, Tyr) 4:1 as substrate measured after 40 mins in presence of [gamma33P]ATP by scintillation counting method
[6] = molecular target: Glycogen synthase kinase-3 alpha (Homo sapiens) (UniProt P49840); assay: Inhibition of recombinant human GSK3alpha (2 to end residues) at 10 uM using phospho GS2 peptide as substrate measured after 40 mins in presence of [gamma33P]ATP by scintillation counting method
[7] = molecular target: Calcium/calmodulin-dependent protein kinase type 1G (Homo sapiens) (UniProt Q96NX5); assay: Inhibition of human CaMK1gamma
In short: (§1)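 Kinase panel of 422 kinases screened by Eurofins KinaseProfiler at a single test-compound concentration of 10 µM.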

[8] = molecular target: SRSF protein kinase 1 (Homo sapiens) (UniProt Q96SB4); assay: Inhibition of human SRPK1 (2 to end residues) using RSRSRSRSRSRSRSR as substrate measured after 40 mins in presence of [gamma33P]ATP by scintillation counting method; in short: as §1
[9] = molecular target: Serine/threonine-protein kinase TAO1 (Homo sapiens) (UniProt Q7L7X3); assay: Inhibition of human TAO1 (1 to 327 residues) using myelin basic protein as substrate measured after 40 mins in presence of [gamma33P]ATP by scintillation counting method
[10] = tested on: eIF-2-alpha kinase GCN2 (Homo sapiens), Q9P2K8 [E556G]; assay: Inhibition of recombinant full-length human GCN2 E556G mutant at 10 uM using RSRSRSRSRSRSRSR as substrate measured after 40 mins in presence of [gamma33P]ATP by scintillation counting method
[11] = molecular target: Eukaryotic translation initiation factor 2-alpha kinase 3 (Homo sapiens) (UniProt Q9NZJ5); assay: Inhibition of recombinant human PEK (536 to end residues) at 10 uM using RSRSRSRSRSRSRSR as substrate measured after 40 mins in presence of [gamma33P]ATP by scintillation counting method
[12] = organism: Homo sapiens; assay: Inhibition of human Ros V2262A mutant (1883 to end residues) using KKKSPGEYVNIEFG as substrate measured after 40 mins in presence of [gamma33P]ATP by scintillation counting method; in short: as §1
[13] = molecular target: Casein kinase II subunit alpha' (CK2alpha2, Homo sapiens) (UniProt P19784); assay: Inhibition of recombinant full length human CK2alpha2 at 10 uM using RRRDDDSDDD as substrate measured after 40 mins in presence of [gamma33P]ATP by scintillation counting method
[14] = tested on: Mast/stem cell growth factor receptor Kit (Homo sapiens), P10721 [D816H]; assay: Inhibition of recombinant human c-Kit D816H mutant (544 to end residues) at 10 uM using GGMEDIYFEFMGGKKK as substrate measured after 40 mins in presence of [gamma33P]ATP by scintillation counting method
[15] = organism: Mus musculus; assay: Inhibition of recombinant full-length mouse PI3K p110beta/p85beta R123L mutant at 10 uM using phosphatidylinositol-4, 5-bisphosphate as substrate measured after 40 mins by HTRF assay
[16] = tested on: Hepatocyte growth factor receptor (Homo sapiens), P08581 [Y1230C]; assay: Inhibition of recombinant human MET A1209G/V1290L/Y1248C mutant (974 to end residues) at 10 uM using KKKGQEEEYVFIE as substrate measured after 40 mins in presence of [gamma33P]ATP by scintillation counting method
[17] = molecular target: Proto-oncogene tyrosine-protein kinase Src (Homo sapiens) (UniProt P12931); assay: Inhibition of human Src (1 to 530 residues) using GGEEEEYFELVKKKK as substrate measured after 40 mins in presence of [gamma33P]ATP by scintillation counting method
[18] = molecular target: Serine/threonine-protein kinase ICK (Homo sapiens) (UniProt Q9UPZ9); assay: Inhibition of recombinant human ICK (1 to 312 residues) at 10 uM using RRRFRPASPLRGPPK as substrate measured after 40 mins in presence of [gamma33P]ATP by scintillation counting method
[19] = molecular target: Mitogen-activated protein kinase kinase kinase 3 (Homo sapiens) (UniProt Q99759); assay: Inhibition of recombinant full-length human MEKK3 at 10 uM using myelin basic protein as substrate measured after 40 mins in presence of [gamma33P]ATP by scintillation counting method
[20] = molecular target: Serine/threonine-protein kinase DCLK3 (Homo sapiens) (UniProt Q9C098); assay: Inhibition of recombinant human DCAMKL3 (345 to end residues) at 10 uM using KKLNRTLSFAEPG as substrate measured after 40 mins in presence of [gamma33P]ATP by scintillation counting method
[21] = molecular target: Cyclin-dependent kinase-like 4 (Homo sapiens) (UniProt Q5MAI5); assay: Inhibition of human CDKL4 at 10 uM by radiometric method; in short: as §1
[22] = organism: Mus musculus; assay: Inhibition of recombinant full-length mouse PI3K p110beta/p85alpha R123L mutant at 10 uM using phosphatidylinositol-4, 5-bisphosphate as substrate measured after 40 mins by HTRF assay
[23] = tested on: PI3-kinase p110-alpha/p85-alpha (Homo sapiens), P27986+P42336 [H1047R]; assay: Inhibition of recombinant full-length human PI3K p110alpha/p85alpha H1047R mutant at 10 uM using phosphatidylinositol-4, 5-bisphosphate as substrate measured after 40 mins by fluorescence assay; type: protein-complex assay
[24] = tested on: CDK18/Cyclin Y (Homo sapiens), Q07002+Q8ND76 [T166M]; assay: Inhibition of recombinant full length human cyclinY/CDK18 T166M mutant at 10 uM using YRRAAVPPSPSLS as substrate measured after 40 mins in presence of [gamma33P]ATP by scintillation counting method; type: protein-complex assay

Sequence of Serine/threonine-protein kinase ICK (Homo sapiens) (Q9UPZ9 whole entry, the tested form may be a part): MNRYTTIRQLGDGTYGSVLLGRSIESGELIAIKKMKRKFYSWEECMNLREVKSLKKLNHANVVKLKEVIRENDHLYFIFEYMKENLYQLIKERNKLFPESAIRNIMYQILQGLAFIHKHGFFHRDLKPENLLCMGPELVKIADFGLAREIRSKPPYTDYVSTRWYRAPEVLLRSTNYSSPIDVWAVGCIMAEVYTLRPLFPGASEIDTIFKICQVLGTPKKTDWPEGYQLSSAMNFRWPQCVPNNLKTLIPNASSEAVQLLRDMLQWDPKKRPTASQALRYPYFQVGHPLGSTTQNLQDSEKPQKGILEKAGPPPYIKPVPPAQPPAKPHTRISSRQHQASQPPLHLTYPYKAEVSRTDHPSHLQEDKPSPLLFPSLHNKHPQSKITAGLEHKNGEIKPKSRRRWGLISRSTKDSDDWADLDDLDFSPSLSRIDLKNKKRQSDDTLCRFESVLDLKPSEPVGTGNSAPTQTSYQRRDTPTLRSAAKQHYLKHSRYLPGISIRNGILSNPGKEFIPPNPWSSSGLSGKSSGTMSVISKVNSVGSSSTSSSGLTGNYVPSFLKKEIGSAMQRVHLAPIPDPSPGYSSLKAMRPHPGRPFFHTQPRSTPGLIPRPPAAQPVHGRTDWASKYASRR
Sequence of Hepatocyte growth factor receptor (Homo sapiens), P08581 [Y1230C] (P08581 whole entry Y1230C, the tested form may be a part): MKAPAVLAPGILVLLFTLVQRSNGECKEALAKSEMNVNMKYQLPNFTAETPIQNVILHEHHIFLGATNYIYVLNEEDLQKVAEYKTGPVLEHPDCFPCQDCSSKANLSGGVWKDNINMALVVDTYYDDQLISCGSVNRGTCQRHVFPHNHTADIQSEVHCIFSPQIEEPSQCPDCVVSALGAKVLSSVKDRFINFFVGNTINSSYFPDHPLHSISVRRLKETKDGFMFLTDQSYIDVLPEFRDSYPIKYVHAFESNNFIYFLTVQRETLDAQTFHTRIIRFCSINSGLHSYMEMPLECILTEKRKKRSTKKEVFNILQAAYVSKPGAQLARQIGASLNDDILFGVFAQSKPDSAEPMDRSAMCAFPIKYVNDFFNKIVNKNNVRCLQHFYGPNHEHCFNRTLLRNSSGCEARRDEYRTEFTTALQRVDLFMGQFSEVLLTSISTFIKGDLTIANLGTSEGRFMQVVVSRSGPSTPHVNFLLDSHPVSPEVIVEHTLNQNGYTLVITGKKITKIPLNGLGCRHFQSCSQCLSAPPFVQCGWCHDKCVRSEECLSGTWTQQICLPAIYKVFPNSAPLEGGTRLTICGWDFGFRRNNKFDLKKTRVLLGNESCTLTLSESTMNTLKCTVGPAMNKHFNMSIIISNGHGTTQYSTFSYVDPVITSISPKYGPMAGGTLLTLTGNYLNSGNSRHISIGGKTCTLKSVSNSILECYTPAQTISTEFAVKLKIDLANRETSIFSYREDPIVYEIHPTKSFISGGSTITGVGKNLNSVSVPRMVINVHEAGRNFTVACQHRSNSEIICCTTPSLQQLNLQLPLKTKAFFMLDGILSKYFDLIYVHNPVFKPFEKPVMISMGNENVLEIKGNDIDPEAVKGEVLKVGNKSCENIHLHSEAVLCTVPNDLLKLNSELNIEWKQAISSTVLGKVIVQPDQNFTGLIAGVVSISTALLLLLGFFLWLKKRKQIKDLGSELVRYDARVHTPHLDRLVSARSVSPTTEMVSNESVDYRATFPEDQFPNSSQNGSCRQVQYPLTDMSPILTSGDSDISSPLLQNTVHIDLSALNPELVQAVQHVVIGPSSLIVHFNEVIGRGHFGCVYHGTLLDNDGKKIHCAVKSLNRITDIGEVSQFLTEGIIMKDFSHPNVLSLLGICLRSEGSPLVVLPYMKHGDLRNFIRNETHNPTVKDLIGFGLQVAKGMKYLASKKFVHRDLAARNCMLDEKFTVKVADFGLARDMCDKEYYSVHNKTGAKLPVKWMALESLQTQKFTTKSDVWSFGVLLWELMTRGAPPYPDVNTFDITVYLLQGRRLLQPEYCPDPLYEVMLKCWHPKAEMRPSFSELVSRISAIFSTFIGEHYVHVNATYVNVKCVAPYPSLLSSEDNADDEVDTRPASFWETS
Sequence of Mast/stem cell growth factor receptor Kit (Homo sapiens), P10721 [D816H] (P10721 whole entry D816H): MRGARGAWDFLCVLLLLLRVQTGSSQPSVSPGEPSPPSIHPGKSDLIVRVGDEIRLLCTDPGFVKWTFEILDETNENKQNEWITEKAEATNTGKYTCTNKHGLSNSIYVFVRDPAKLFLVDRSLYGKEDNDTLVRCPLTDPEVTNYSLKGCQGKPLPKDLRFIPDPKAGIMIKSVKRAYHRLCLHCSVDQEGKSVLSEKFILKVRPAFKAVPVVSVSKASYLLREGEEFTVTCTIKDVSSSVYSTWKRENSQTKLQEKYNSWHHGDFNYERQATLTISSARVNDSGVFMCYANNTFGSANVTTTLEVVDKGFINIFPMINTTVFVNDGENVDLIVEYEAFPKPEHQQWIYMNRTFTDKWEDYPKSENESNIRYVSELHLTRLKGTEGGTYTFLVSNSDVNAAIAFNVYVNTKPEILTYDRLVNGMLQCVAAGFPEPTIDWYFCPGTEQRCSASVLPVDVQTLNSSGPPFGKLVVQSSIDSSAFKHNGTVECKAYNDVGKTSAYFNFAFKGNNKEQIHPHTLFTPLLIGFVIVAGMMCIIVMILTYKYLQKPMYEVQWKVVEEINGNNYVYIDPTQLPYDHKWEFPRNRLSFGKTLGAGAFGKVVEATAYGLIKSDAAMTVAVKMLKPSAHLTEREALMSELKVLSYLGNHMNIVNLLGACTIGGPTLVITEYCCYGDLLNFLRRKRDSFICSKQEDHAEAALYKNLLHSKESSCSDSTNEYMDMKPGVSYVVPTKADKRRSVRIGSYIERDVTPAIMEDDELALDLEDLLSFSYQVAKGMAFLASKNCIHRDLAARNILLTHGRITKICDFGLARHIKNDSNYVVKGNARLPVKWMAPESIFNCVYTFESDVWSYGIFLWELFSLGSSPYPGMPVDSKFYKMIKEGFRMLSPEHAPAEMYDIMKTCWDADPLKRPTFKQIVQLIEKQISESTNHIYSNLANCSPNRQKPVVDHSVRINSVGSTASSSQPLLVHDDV
Sequence of SRSF protein kinase 1 (Homo sapiens) (Q96SB4 whole entry, the tested form may be a part): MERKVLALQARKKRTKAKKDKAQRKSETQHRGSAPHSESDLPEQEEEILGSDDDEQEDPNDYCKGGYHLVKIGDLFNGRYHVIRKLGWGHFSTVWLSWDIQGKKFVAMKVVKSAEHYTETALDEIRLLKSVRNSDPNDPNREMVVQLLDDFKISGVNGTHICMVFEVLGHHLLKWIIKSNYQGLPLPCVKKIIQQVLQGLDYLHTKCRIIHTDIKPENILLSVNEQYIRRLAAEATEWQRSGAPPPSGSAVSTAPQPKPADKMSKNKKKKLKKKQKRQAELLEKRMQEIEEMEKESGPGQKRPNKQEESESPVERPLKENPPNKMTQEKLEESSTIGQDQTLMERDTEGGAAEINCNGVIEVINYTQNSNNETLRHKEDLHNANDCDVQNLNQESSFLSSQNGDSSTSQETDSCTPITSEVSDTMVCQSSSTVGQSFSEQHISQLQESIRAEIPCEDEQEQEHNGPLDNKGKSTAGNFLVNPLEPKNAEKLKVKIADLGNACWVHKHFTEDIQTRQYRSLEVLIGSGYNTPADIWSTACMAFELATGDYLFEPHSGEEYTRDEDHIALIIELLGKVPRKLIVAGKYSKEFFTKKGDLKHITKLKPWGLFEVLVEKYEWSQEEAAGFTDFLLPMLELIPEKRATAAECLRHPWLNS
Sequence of Serine/threonine-protein kinase DCLK3 (Homo sapiens) (Q9C098 whole entry): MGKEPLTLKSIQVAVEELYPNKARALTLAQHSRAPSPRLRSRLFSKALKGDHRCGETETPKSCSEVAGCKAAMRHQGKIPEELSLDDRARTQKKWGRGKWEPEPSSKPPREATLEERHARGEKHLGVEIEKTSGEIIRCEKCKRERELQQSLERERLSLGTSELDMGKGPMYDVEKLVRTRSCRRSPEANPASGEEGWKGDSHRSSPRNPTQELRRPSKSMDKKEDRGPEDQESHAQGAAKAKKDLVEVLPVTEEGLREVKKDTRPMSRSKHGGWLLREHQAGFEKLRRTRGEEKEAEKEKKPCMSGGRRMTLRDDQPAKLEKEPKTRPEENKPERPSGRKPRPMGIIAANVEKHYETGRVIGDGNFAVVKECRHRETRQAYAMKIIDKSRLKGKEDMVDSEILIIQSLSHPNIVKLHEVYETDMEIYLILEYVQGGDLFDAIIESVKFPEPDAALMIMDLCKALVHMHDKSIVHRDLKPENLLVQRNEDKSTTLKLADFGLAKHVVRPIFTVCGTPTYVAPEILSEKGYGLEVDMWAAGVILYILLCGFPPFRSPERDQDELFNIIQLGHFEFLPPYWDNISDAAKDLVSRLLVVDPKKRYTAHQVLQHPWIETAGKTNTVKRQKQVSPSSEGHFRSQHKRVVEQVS
Sequence of Glycogen synthase kinase-3 alpha (Homo sapiens) (P49840 2-483 limits assumed): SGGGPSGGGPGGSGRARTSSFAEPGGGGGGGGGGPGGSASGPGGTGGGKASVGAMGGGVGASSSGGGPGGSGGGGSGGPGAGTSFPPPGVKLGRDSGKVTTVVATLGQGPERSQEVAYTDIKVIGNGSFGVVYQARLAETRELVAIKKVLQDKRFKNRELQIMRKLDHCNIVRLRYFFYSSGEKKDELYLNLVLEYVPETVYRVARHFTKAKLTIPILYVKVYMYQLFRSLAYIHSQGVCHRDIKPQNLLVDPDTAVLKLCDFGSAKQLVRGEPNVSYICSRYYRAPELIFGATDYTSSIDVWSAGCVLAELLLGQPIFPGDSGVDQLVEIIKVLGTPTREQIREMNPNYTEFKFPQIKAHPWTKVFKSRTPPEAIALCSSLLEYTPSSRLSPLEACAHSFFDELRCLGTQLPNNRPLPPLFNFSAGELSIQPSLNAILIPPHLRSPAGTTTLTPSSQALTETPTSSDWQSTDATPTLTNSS

CN1C[C@H](Nc2nc3cc[nH]c3c(=O)n2C)C[C@H](c2ccc3c(c2)OCCO3)C1
inactive: Activity [1] | inhibition [2] | inhibition [3] | inhibition [4] | inhibition [5] | inhibition [6] | inhibition [7] | inhibition [8] | inhibition [9] | inhibition [10] | inhibition [11] | inhibition [12] | inhibition [13] | inhibition [14] | inhibition [15] | inhibition [16] | inhibition [17] | inhibition [18] | inhibition [19] | inhibition [20] | inhibition [21] | inhibition [22] | inhibition [23] | inhibition [24]
